Compound activity (PubChem)
Compounds with a hit are over-represented: about 4% of the library has one in this group of screens.
TAAR1 ag = human TAAR1 agonists, primary screen, Fluo-8 calcium fluorescence, CHO RD-HGA16 cells; activation, % at 3 µM; vehicle wells 0%, saturating PEA agonist 100%; 360,000 compounds, 0.99% hits;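 active = activation above the mean activation of all test compounds in the run plus 3 SD, cut at about 38% in these data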
Target sequence (Q96RJ0 whole entry, looked up): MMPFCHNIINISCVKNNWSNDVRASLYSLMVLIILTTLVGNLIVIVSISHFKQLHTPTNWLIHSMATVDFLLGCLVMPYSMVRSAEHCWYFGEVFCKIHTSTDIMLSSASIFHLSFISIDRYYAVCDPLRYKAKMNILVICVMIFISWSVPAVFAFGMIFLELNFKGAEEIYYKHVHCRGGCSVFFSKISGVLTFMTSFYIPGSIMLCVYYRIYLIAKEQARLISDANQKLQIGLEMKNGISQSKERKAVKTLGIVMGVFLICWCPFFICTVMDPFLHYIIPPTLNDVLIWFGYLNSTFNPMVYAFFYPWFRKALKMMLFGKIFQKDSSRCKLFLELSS
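Assay system – CHO-derived RD-HGA16 cells with stable Gα16 and human TAAR1 · Compound dosing – one-point dosing at 3 µM (nominal) · Incubation – 17-24 h seeding, 75 min 37 °C dye, 30 min RT · Measured by – kinetic Fluo-8 calcium fluorescence · Control set – DMSO vehicle as 0%, PEA at EC100 as 100% · Repeats – single well for each compound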
DAGLB inh = DAGLB lipase inhibitors, primary screen, biochemical, fluorescence, HTS | Diacylglycerol lipase-beta (Homo sapiens), Q8NCG7 | HEK293T DAGLB membrane lysate, EnzChek fluorogenic substrate | inhibition, % at 5.17 µM | 340,000 compounds, 0.059% hits; in the data active = inhibition above about 34%;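 note: 0% = enzyme with vehicle and 100% = wells lacking enzyme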
TAAR1 antag = human TAAR1 antagonists, primary screen, Fluo-8 calcium fluorescence, CHO RD-HGA16 cells; 360,000 compounds, 1.5% hits; antagonist; inhibition, % at 3 µM; Trace amine-associated receptor 1 (Homo sapiens), Q96RJ0; AID 624466, 2012;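 active = inhibition above a per-plate cutoff, the mean inhibition of test compounds on that plate plus 3 SD, cut at about 49% in these data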;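 note: 0% = DMSO plus EC80 beta-PEA response and 100% = DMSO alone without agonist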
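Test system: RD-HGA16 CHO cells with stable hTAAR1 and Gα16 / Probe or stimulus: EC80 β-phenethylamine stimulus / Times: seeding 17-24 h prior, 75-min 37 °C, 30-min RT dye loading / Detection: Fluo-8 calcium-sensitive fluorescence / Read-out basis: % inhibition scaled between DMSO and EC80 PEA controls / Repeats: singlicate, one well per test compound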
MPTP inh = mitochondrial permeability transition pore inhibitors, primary screen, biochemical, isolated mouse mitochondria, absorbance | 360,000 compounds, 1.4% hits | inhibition, % at 10 µM | Ca2+ swelling absorbance, 30 min | AID 602449, 2012;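 active = inhibition of 50% or more, scaled per plate between neutral and stimulator controls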;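 note: 0% = DMSO wells given calcium and 100% = 1 mM EGTA wells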
GPR7 antagonist = GPR7 receptor antagonists, primary screen, cell-based, fluorescence, single concentration | Neuropeptides B/W receptor type 1 (Homo sapiens), P48145 | GPR7-expressing cells, fluorescence antagonist assay | inhibition, % at 4.4 µM | 290,000 compounds, 1.1% hits | AID 1861, 2009; in the data active = inhibition above about 16%, passing the limit was not always enough;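 note: cells stimulated with the agonist NPW; 0% = agonist with vehicle and 100% = vehicle without agonist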
Target sequence (P48145 whole entry, looked up): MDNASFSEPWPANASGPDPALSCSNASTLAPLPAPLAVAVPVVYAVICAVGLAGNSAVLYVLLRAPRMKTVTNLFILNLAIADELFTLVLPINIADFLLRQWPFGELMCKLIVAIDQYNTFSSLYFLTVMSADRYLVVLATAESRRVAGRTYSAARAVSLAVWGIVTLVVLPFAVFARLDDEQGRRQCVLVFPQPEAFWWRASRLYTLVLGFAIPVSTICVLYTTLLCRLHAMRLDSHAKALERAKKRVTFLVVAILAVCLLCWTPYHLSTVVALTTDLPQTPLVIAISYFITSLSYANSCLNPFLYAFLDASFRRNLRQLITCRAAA
GPR7 antag conf = GPR7 receptor antagonists, confirmation, cell-based, fluorescence, single concentration | shares compounds with GPR7 antagonist | GPR7-expressing cells, calcium fluorescence antagonist mode | inhibition, % at 4.4 µM | 2,400 compounds, 52% hits | AID 1952, 2009; in the data active = inhibition above about 24%;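 note: stimulated with the GPR7 agonist NPW; 0% = agonist plus vehicle and 100% = vehicle alone without agonist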
MCHR1 antag = MCHR1 antagonists in cells, counter-screen for GPR7 antagonist project, cell-based, fluorescence, human | shares compounds with GPR7 antagonist | MCHR1-expressing cells, fluorescence antagonist assay | inhibition, % at 4.4 µM | 2,400 compounds, 62% hits | AID 2148, 2009; in the data active = inhibition above about 22%;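 note: 0% = vehicle with agonist and 100% = vehicle without agonist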
* = called active by the depositor.

Screening CC1CCC(C(C)C)C(OCC(O)CN2CCCC(C)C2)C1 (centres undefined) returned TAAR1 ag 4.6, DAGLB inh -0.7, TAAR1 antag -47.2, MPTP inh 22.7, GPR7 antagonist 31.8*, GPR7 antag conf 38.6* and MCHR1 antag 25.4*.
`Cc1ccc(-c2noc(=O)n2CC(=O)Nc2ccc(S(=O)(=O)NC3CC3)cc2)cc1` gave TAAR1 ag 27.8, DAGLB inh -1.0, TAAR1 antag 21.6, MPTP inh 2.3, GPR7 antagonist 23.5*, GPR7 antag conf 46.9* and MCHR1 antag 30.2*.
Cc1cc(Cl)ccc1OC(C)C(=O)N1CCCN(C(=O)C(C)Oc2ccc(Cl)cc2C)CC1 (centres undefined) was read as TAAR1 ag 10.9, DAGLB inh -7.5, TAAR1 antag 25.4, MPTP inh 1.2, GPR7 antagonist 32.3*, GPR7 antag conf 62.8* and MCHR1 antag 70.8*.
Screening COc1ccccc1NC(=S)N(CCCN(C)C)Cc1cc2cc3c(cc2[nH]c1=O)OCO3 returned TAAR1 ag 2.7, DAGLB inh -0.5, TAAR1 antag -10.9, MPTP inh -0.4 and GPR7 antagonist -2.1.
For O=C(O)C1CC(c2ccccc2)=Nc2ccccc2S1 (centres undefined) the results were TAAR1 ag -1.8, DAGLB inh -0.1, TAAR1 antag 15.4, MPTP inh 2.0 and GPR7 antagonist -8.2.
Screening CCOc1ccc(CSC(=N)N)cc1Cl returned TAAR1 ag 12.6, DAGLB inh -5.9, TAAR1 antag -3.1, MPTP inh -3.5 and GPR7 antagonist 0.4.
For CC(=O)N1CCN(C(=O)c2ccc(Cl)c(S(=O)(=O)N3CCc4ccccc43)c2)CC1 the results were TAAR1 ag 4.9, DAGLB inh -2.5, TAAR1 antag 5.2 and MPTP inh 0.9.
Screening Cc1cc(Br)cn2c(CC(C)(C)C)c(C3CCCCC3)nc12 returned TAAR1 ag 0.1, TAAR1 antag -0.4 and MPTP inh 3.6.
`COc1ccc(NC(=O)CN(C2CCCCC2)S(C)(=O)=O)cc1OC` gave TAAR1 ag 6.4, DAGLB inh -0.4, TAAR1 antag 5.9, MPTP inh -0.9 and GPR7 antagonist 7.0.
O=C(NCc1cccnc1)c1cc(C2CCCCN2S(=O)(=O)c2cccc3cccnc23)on1 (centres undefined) was read as TAAR1 ag 0.5, TAAR1 antag -9.0 and MPTP inh 0.0.
`CCCCNS(=O)(=O)c1ccc2nc(SCC(N)=O)[nH]c2c1` gave TAAR1 ag -0.1, DAGLB inh 0.2, TAAR1 antag -9.8, MPTP inh -0.5 and GPR7 antagonist -19.6.
`O=C(c1ccccc1)c1ccc(Sc2ccc([N+](=O)[O-])cc2)cc1` gave TAAR1 ag 0.4, DAGLB inh -12.1, TAAR1 antag 30.5, MPTP inh 7.1, GPR7 antagonist 21.7*, GPR7 antag conf 21.5 and MCHR1 antag 52.9*.
Screening COC(=O)CN1C(=O)S/C(=C/c2ccc(N3CCCCC3)o2)C1=O returned TAAR1 ag 100.2*, DAGLB inh -27.2, TAAR1 antag 60.1*, MPTP inh 5.0 and GPR7 antagonist 7.8.
`CCOC(=O)C1(CCOC)CCN(Cc2ccncc2)CC1` gave TAAR1 ag 3.0, DAGLB inh -0.6, TAAR1 antag 8.2, MPTP inh 0.5 and GPR7 antagonist -16.1.
For Cc1ccc(-c2csc(Cc3nc(-c4cc5ccccc5oc4=O)cs3)n2)cc1 the results were TAAR1 ag -2.5, DAGLB inh -7.3, TAAR1 antag 0.0, MPTP inh 19.5 and GPR7 antagonist -6.5.
For COc1ccccc1CC(=O)Nc1ccc(-c2nnc(-c3ccco3)o2)cc1 the results were TAAR1 ag 12.8, DAGLB inh -1.8, TAAR1 antag 45.8, MPTP inh 2.1 and GPR7 antagonist 12.9.
Screening C[C@@H]1CNC(=O)c2c(C(=O)N(C)Cc3ccccc3)ncn21 returned TAAR1 ag 3.7 and TAAR1 antag -10.2.
`CCN1CCN(c2ccc(S(=O)(=O)N3CCCCC3)cc2NC(=O)COc2ccc(Cl)c(C)c2)CC1` gave TAAR1 ag 10.5, DAGLB inh -3.2, TAAR1 antag -2.4, MPTP inh 0.3, GPR7 antagonist 23.3*, GPR7 antag conf 51.0* and MCHR1 antag 43.2*.
CCCCN1C(=O)C(NC(C)=O)c2cc(Br)ccc21 (centres undefined) was read as TAAR1 ag 2.2, DAGLB inh -1.1, TAAR1 antag -17.1, MPTP inh -0.7, GPR7 antagonist 52.6*, GPR7 antag conf 26.1* and MCHR1 antag 19.3.
`Cc1sc(NC(=O)CN2CCOCC2)nc1-c1ccc2c(c1)CCN2S(=O)(=O)c1ccccc1` gave TAAR1 ag 20.6, DAGLB inh 2.9, TAAR1 antag 29.9, MPTP inh 21.0 and GPR7 antagonist 6.4.
For CCOC(=O)C1(P(=O)(c2ccc(Cl)cc2)c2ccc(Cl)cc2)CCC1 the results were TAAR1 ag 4.4, DAGLB inh -3.1, TAAR1 antag -6.1, MPTP inh -1.1, GPR7 antagonist 25.0*, GPR7 antag conf 8.6 and MCHR1 antag 4.0.
Screening COc1cc(/C=N/N=C2/NC(=O)C(c3ccccc3)S2)ccc1O (centres undefined) returned TAAR1 ag 1.4, DAGLB inh 1.4, TAAR1 antag -3.6, MPTP inh 0.4 and GPR7 antagonist -16.5.
CC1(C(=O)NCc2ccc(Cl)cc2)CCN1C(=O)Cc1cccs1 (centres undefined) was read as TAAR1 ag 0.7, TAAR1 antag -5.2 and MPTP inh 0.5.
CS(=O)(=O)c1ccc2nc(NC(=O)Nc3ccccc3F)sc2c1 was read as TAAR1 ag 13.3, DAGLB inh 0.3, TAAR1 antag 20.1, MPTP inh 1.2, GPR7 antagonist 59.2*, GPR7 antag conf 36.1* and MCHR1 antag 16.0.
Screening CCOC(=O)COc1ccc(S(=O)(=O)Nc2ccc3c(c2)OCO3)cc1 returned TAAR1 ag 22.1, DAGLB inh 0.0, TAAR1 antag 2.2, MPTP inh -1.6 and GPR7 antagonist 16.8.
`O=C(NCc1ccncc1)C(=O)N/N=C/c1ccc(OCc2ccccc2)cc1` gave TAAR1 ag 5.5, DAGLB inh -2.0, TAAR1 antag -10.0, MPTP inh 3.3 and GPR7 antagonist -11.0.
For Cc1nonc1OCCNCCNc1ccc([N+](=O)[O-])cc1Cl the results were TAAR1 ag 0.6, DAGLB inh 0.0, TAAR1 antag 20.0, MPTP inh 1.3, GPR7 antagonist 24.8*, GPR7 antag conf 11.6 and MCHR1 antag 11.3.
